The results in this text go back to ChEMBL document CHEMBL1156200, “Removal of sphingosine 1-phosphate receptor-3 (S1P(3)) agonism is essential, but inadequate to obtain immunomodulating 2-aminopropane-1,3-diol S1P(1) agonists with reduced effect on heart rate” (J Med Chem, 2010).

The subject of data set [1] is Mus musculus. As to the kind of experiment: Immunomodulatory activity in ip dosed BALB/c mouse assessed as reduction in lymphocyte using FITC-conjugated hamster antimouse CD3e antibody by flow cytometry. Type of data set: functional. The method, boiled down:
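Male BALB/c mice given the alcohol form intraperitoneally; peripheral blood taken from posterior vena cava 24 h later, hemolyzed and fixed. CD3+ T and CD45R+ (B220) B cells counted by two-colour flow cytometry. ED50 is the dose lowering lymphocyte count by 50% versus vehicle-treated controls; 5 animals per compound.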
On the technique in general: A flow cytometer gives signals particle by particle.

For data set [2], the target named is Sphingosine 1-phosphate receptor 3 (Homo sapiens, UniProt Q99500). Nature of the data set: Agonist activity at human S1P3 receptor expressed in CHO cells assessed as intracellular calcium mobilization. Type of data set: functional, cell-based. In general terms: Calcium assays in cells follow changes in intracellular calcium, usually with a dye or a luminescent sensor.
Sphingosine 1-phosphate receptor 3, sequence (Q99500 whole entry): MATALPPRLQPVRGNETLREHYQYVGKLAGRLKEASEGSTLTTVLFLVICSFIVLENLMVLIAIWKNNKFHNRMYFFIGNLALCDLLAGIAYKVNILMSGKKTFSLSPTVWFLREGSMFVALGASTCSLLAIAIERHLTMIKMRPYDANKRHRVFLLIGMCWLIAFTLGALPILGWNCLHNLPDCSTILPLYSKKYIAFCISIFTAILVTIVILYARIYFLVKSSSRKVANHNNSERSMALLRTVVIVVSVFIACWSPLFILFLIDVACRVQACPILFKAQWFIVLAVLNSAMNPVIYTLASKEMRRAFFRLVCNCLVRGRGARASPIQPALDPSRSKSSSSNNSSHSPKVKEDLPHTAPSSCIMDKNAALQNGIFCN

The target of data set [3] is Sphingosine 1-phosphate receptor 1 (Homo sapiens, UniProt P21453). Nature of the data set: Agonist activity at human S1P1 receptor expressed in human Chem1 cells assessed as intracellular calcium mobilization. Type of data set: functional, cell-based.
Sphingosine 1-phosphate receptor 1, sequence (P21453 whole entry): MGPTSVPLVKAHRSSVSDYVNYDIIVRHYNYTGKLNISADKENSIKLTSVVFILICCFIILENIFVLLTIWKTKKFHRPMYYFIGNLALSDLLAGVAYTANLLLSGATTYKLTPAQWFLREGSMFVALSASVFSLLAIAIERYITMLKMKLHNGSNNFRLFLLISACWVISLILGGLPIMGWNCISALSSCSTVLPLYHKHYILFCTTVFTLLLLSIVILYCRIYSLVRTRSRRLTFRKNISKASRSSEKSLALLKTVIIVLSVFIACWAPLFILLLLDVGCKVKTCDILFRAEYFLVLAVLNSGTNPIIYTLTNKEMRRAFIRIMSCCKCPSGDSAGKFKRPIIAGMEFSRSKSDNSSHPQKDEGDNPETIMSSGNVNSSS
Data set [4] concerns Rattus norvegicus. Nature of the data set: Toxicity in iv dosed Sprague-Dawley rat assessed as reduction in heart rate. To be noted: in vivo. In kind it is organism-based. Summed up:
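Male Sprague-Dawley rats anesthetized with ip pentobarbital sodium (50 mg/kg); phosphate form injected iv over about 30 s at 0.03 to 3 mg/kg. Heart rate counted from R waves of lead II ECG before dosing and 1, 2, 3, 4, 5, 10 and 15 min after. ID50 is the dose lowering heart rate by 50% versus vehicle control; 3-6 animals per compound.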

In the case of `COc1ccc(Sc2ccc(-c3ccc(CCC(N)(CO)CO)cc3)c(F)c2)cc1`, the ED50 (usually the midpoint of the dose-response relation) in data set [1] was 0.28 mg/kg.

As for `COc1cccc(Sc2ccc(-c3ccc(CCC(N)(CO)CO)cc3)c(F)c2)c1`, the ED50 in data set [1] amounted to 0.11 mg/kg.

As for `NC(CO)(CO)CCc1ccc(-c2ccc(SCc3ccccc3)cc2F)cc1`, in data set [1], the ED50 amounted to 0.04 mg/kg.

Consider `Cc1ccc(Sc2ccc(-c3ccc(CCC(N)(CO)COP(=O)(O)O)cc3)c(F)c2)cc1` (configuration not stated), for which the EC50 (commonly the concentration at which the effect is half-maximal) was over 1000 nM in data set [2] and 3 nM in data set [3].

With `CC(C)c1ccc(Sc2ccc(-c3ccc(CCC(N)(CO)CO)cc3)c(F)c2)cc1`, the ED50 in data set [1] was found to be 0.15 mg/kg.

As to `CCCCOc1ccc(-c2ccc(CCC(N)(CO)COP(=O)(O)O)cc2)c(F)c1.F` (configuration not stated), the concentration giving a half-maximal response (EC50) in data set [2] was determined as 51 nM; in data set [3], 0.53 nM. In addition, the ID50 in data set [4] was determined as 0.009 mg/kg.

`CCCCOc1cc(F)c(-c2ccc(CCC(N)(CO)COP(=O)(O)O)cc2)cc1F` (configuration not stated): the results for the EC50 in data set [2] and in data set [3] were over 1000 nM and 1.2 nM, respectively.

`CCCCOc1ccc(-c2ccc(CCC(N)(CO)COP(=O)(O)O)cc2)cc1Cl` (configuration not stated): the EC50 is over 1000 nM in data set [2] and 3.1 nM in data set [3].

Turning to `NC(CO)(CO)CCc1ccc(-c2ccc(Sc3ccc(C(F)(F)F)cc3)cc2F)cc1`, the ED50 in data set [1] came to 0.34 mg/kg.

Consider `Cc1cccc(Sc2ccc(-c3ccc(CCC(N)(CO)COP(=O)(O)O)cc3)c(F)c2)c1` (configuration not stated), for which the EC50 is over 1000 nM in data set [2] and 2 nM in data set [3]. The ID50 in data set [4] is 0.063 mg/kg.

With `Cc1ccc(Sc2ccc(-c3ccc(CCC(N)(CO)COP(=O)(O)O)c(Cl)c3)c(F)c2)cc1` (configuration not stated), the EC50 was over 1000 nM in data set [2] and 4.2 nM in data set [3]. In addition, the ID50 in data set [4] came to 0.016 mg/kg.

For `NC(CO)(CO)CCc1ccc(-c2ccc(Oc3ccccc3)cc2)cc1Cl`, the ED50 in data set [1] is 0.16 mg/kg.

On to `NC(CO)(CO)CCc1ccc(-c2ccc(OCc3ccccc3)cc2)cc1Cl`, for which the ED50 in data set [1] turned out to be 0.13 mg/kg.

On to `CCCCOc1ccc(-c2ccc(CCC(N)(CO)CO)cc2)c(C)c1`, for which, in data set [1], the ED50 stood at 3.4 mg/kg.

With `NC(CO)(CO)CCc1ccc(-c2ccc(Sc3ccc(F)cc3)cc2F)cc1`, in data set [1], the ED50 turned out to be 0.07 mg/kg.

On to `NC(CO)(CO)CCc1ccc(-c2ccc(Sc3cccc(F)c3)cc2F)cc1`, for which the ED50 in data set [1] was 0.16 mg/kg.

As to `NC(CO)(CCc1ccc(-c2ccc(OCc3ccccc3)cc2)cc1Cl)COP(=O)(O)O` (configuration not stated), the values for the EC50 in data set [2] and in data set [3] were 13 nM and 1.6 nM, respectively. The ID50 in data set [4] came to 0.017 mg/kg.

Consider `NC(CO)(CO)CCc1ccc(-c2ccc(OCc3ccccc3)cc2F)cc1`, for which the ED50 in data set [1] was 0.01 mg/kg.

As to `NC(CO)(CO)CCc1ccc(-c2ccc(SCc3ccccc3)cc2)cc1Cl`, in data set [1], the ED50 is 0.08 mg/kg.

`NC(CO)(CO)CCc1ccc(-c2ccc(Sc3ccccc3)cc2F)cc1`: the ED50 in data set [1] amounted to 0.42 mg/kg.

Regarding `NC(CO)(CCc1ccc(-c2ccc(SCc3ccccc3)cc2F)cc1)COP(=O)(O)O` (configuration not stated), the values for the EC50 in data set [2] and in data set [3] were 4.9 nM and 0.84 nM, respectively. Also, in data set [4], the ID50 stood at 0.008 mg/kg.

Consider `NC(CO)(CO)CCc1ccc(-c2ccc(Sc3ccc(Cl)cc3)cc2F)cc1`, for which the ED50 in data set [1] came to 0.18 mg/kg.

Regarding `CCc1ccc(Sc2ccc(-c3ccc(CCC(N)(CO)CO)cc3)c(F)c2)cc1`, the ED50 in data set [1] turned out to be 0.04 mg/kg.

On to `CCCCOc1cc(F)c(-c2ccc(CCC(N)(CO)CO)cc2)cc1F`, for which the ED50 in data set [1] worked out at 0.15 mg/kg.

`CCCCOc1ccc(-c2ccc(CCC(N)(CO)CO)cc2)cc1F`: the ED50 in data set [1] stood at 0.21 mg/kg.

For `CCCCOc1ccc(-c2ccc(CCC(N)(CO)CO)cc2)cc1Cl`, in data set [1], the ED50 was found to be 1.3 mg/kg.

In the case of `NC(CO)(CO)CCc1ccc(-c2ccc(Oc3ccccc3)cc2)cc1`, the ED50 in data set [1] is 0.25 mg/kg.

In the case of `CCCCOc1ccc(-c2ccc(CCC(N)(CO)COP(=O)(O)O)cc2)cc1F` (configuration not stated), the EC50 was over 1000 nM in data set [2] and 1.3 nM in data set [3].

On to `CCCCCc1ccc(-c2ccc(CCC(N)(CO)CO)c(Cl)c2)cc1`, for which, in data set [1], the ED50 came out at 0.11 mg/kg.

With `CCCCOc1ccc(-c2ccc(CCC(N)(CO)CO)cc2)cc1`, in data set [1], the ED50 is 0.22 mg/kg.

On to `CCCCOc1ccc(-c2ccc(CCC(N)(CO)CO)c(Cl)c2)cc1`, for which the ED50 in data set [1] came to 0.08 mg/kg.

For the compound `NC(CO)(CCc1ccc(-c2ccc(OCc3ccccc3)cc2F)cc1)COP(=O)(O)O` (configuration not stated), the EC50 is 4.1 nM in data set [2] and 1.1 nM in data set [3]. In addition, the ID50 in data set [4] came to 0.014 mg/kg.

Regarding `Cc1ccc(Oc2ccc(-c3ccc(CCC(N)(CO)COP(=O)(O)O)cc3)c(F)c2)cc1` (configuration not stated), the concentration giving a half-maximal response (EC50) came to 83 nM in data set [2] and 1.8 nM in data set [3]. For the same compound, in data set [4], the ID50 is 0.016 mg/kg.

As for `NC(CO)(CCc1ccc(-c2ccc(Sc3ccccc3)cc2F)cc1)COP(=O)(O)O` (configuration not stated), the results for the EC50 in data set [2] and in data set [3] were over 1000 nM and 3.6 nM, respectively.

On to `CCCCOc1ccc(-c2ccc(CCC(N)(CO)CO)cc2)c(F)c1`, for which the ED50 in data set [1] amounted to 0.06 mg/kg.

Take `CCCCOc1ccc(-c2ccc(CCC(N)(CO)COP(=O)(O)O)c(Cl)c2)cc1` (configuration not stated): the figures for the EC50 in data set [2] and in data set [3] were over 1000 nM and 0.62 nM, respectively. Besides, the ID50 in data set [4] worked out at 0.013 mg/kg.

For the compound `Cc1ccc(Oc2ccc(-c3ccc(CCC(N)(CO)CO)cc3)c(F)c2)cc1`, in data set [1], the ED50 was found to be 0.04 mg/kg.

`Cc1ccc(Sc2ccc(-c3ccc(CCC(N)(CO)CO)cc3)c(F)c2)cc1`: in data set [1], the ED50 turned out to be 0.05 mg/kg.

`Cc1cccc(Sc2ccc(-c3ccc(CCC(N)(CO)CO)cc3)c(F)c2)c1`: in data set [1], the ED50 came out at 0.13 mg/kg.

On to `Cc1ccc(Sc2ccc(-c3ccc(CCC(N)(CO)CO)c(Cl)c3)c(F)c2)cc1`, for which the ED50 in data set [1] came out at 0.04 mg/kg.

As to `NC(CO)(CCc1ccc(-c2ccc(Oc3ccccc3)cc2)cc1)COP(=O)(O)O` (configuration not stated), the EC50 in data set [2] is over 1000 nM; in data set [3], 21 nM. In data set [4], the ID50 came to 0.14 mg/kg.

Take `NC(CO)(CCc1ccc(-c2ccc(Oc3ccccc3)cc2)cc1Cl)COP(=O)(O)O` (configuration not stated): the figures for the EC50 in data set [2] and in data set [3] were over 1000 nM and 4.7 nM, respectively. Also, the ID50 in data set [4] was 0.087 mg/kg.

On to `CCCCCc1ccc(-c2ccc(CCC(N)(CO)CO)cc2)c(F)c1`, for which the ED50 in data set [1] came to 0.1 mg/kg.

As to `CCCCCc1ccc(-c2ccc(CCC(N)(CO)COP(=O)(O)O)cc2)c(F)c1` (configuration not stated), the EC50 was over 1000 nM in data set [2] and 1.1 nM in data set [3].

On to `CCCCCc1ccc(-c2ccc(CCC(N)(CO)COP(=O)(O)O)c(Cl)c2)cc1` (configuration not stated), for which the EC50 was over 1000 nM in data set [2] and 0.64 nM in data set [3].

Take `CCCCOc1ccc(-c2ccc(CCC(N)(CO)COP(=O)(O)O)cc2)cc1` (configuration not stated): the EC50 in data set [2] was over 1000 nM; in data set [3], 0.81 nM. The ID50 in data set [4] amounted to 0.008 mg/kg.

For `CCCCCCCCc1ccc(CCC(N)(CO)COP(=O)(O)O)cc1` (configuration not stated), the ID50 in data set [4] is 0.012 mg/kg.

As for `CCCCCCCCc1ccc(CCC(N)(CO)CO)cc1` [FINGOLIMOD], in data set [1], the ED50 turned out to be 0.02 mg/kg.
